A short description of data set [1]: Cytotoxicity against human COLO320DM cells after 48 hrs by MTT assay. Format: functional, cell-based. As to conditions: COLO 320DM. The procedure, abridged: (§1)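 MTT colorimetric microculture assay in human colorectal cells, 5 × 10⁵ per well. After 48 h, cells incubated at 37 °C in 0.1% DMSO with compound. Sample removed, cells washed with PBS pH 7.4, MTT added. After 4 h, […] added and absorbance read at 595 nm. Triplicates; IC50 given as mean SD, p < 0.05 significant.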

The test system of the next data set is HT-29. Briefly: Cytotoxicity against human HT-29 cells after 48 hrs by MTT assay. The format is functional, cell-based. As to conditions: HT-29, 48 h. The procedure, abridged:
as §1

Data set [2] is described as follows: Prodrug activation in rat fecal material after 24 hrs. The format is ADME, tissue-based, Feces. The procedure, abridged: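 About 1 g fresh rat feces per tube with prodrug in phosphate buffer pH 7.4, diluted with 5 ml buffer to 50 µg/ml, incubated at 37 °C. Aliquots taken over time and read by double-beam UV spectrophotometry at compound-specific wavelengths. Cumulative % release at 24 h; mean SD, n = 6.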

A short description of data set [3]: Prodrug activation in rat large intestine mucosa in presence of azoreductase. Format: tissue-based. The procedure, abridged: (§2)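 Cecal content, small-intestine content, SI mucosa or LI mucosa taken from Wistar rats and suspended in cold PBS pH 7.4 as 10% (w/v) slurry. Cecal content bubbled with nitrogen. Other tissues homogenized and centrifuged to 2% w/w. All stored at −20 °C. Prodrug incubated with each preparation, azo-bond cleavage followed by UV, and % drug release determined.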

Data set [4] is described as follows: Prodrug activation in rat small intestine content in presence of azoreductase. Format: tissue-based. The procedure, abridged: as §2
Data set [5] can be described thus: Prodrug activation in rat small intestine mucosa in presence of azoreductase. The format is tissue-based. The procedure, abridged: as §2
The nature of data set [6]: Prodrug activation in rat cecum content in presence of azoreductase. The format is tissue-based, Caecum. The procedure, abridged:
as §2

Data set [7] in a line: Chemical stability of the compound in 0.1 N HCl solution at pH 1.2. The format is physicochemical. To be noted: buffer. The procedure, abridged: (§3)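 Prodrug held in acidic buffer (pH 1.2, 0.1 N HCl) or basic buffer (pH 7.4) at 37 °C. Aliquots withdrawn at time intervals and remaining prodrug read by UV spectrophotometry at compound-specific wavelengths (306/256, 274/284 or 280/260 nm for acid/pH 7.4). Release reported as % after 24 h; mean SD, n = 6.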

Data set [8] in a line: Chemical stability of the compound in phosphate buffer at pH 7.4. Format: physicochemical. The procedure, abridged:
as §3

The test system of a further data set is COLO 205. Put plainly: Cytotoxicity against human COLO205 cells after 48 hrs by MTT assay. As to conditions: COLO 205, 48 h. Format: functional, cell-based. The procedure, abridged: as §1

Take `O=c1nc(/N=N/c2ccc(O)cc2)ccn1[C@@H]1O[C@H](CO)[C@@H](O)C1(F)F`: the IC50 is 3.72 µM in [1], 2.61 µM in the data set on HT-29 and 3.31 µM in the data set on COLO 205. In addition, the Drug metabolism is recorded as 71% in data set [2]; 5% in data set [3]; 5% in data set [4]; 5% in data set [5]; 70% in data set [6]. In addition, the Stability result in data set [7] and in data set [8] was “Stable” each time.
Take `COC(=O)CC[C@H](NC(=O)c1ccc(N(C)Cc2cnc3nc(/N=N/c4ccc(O)cc4)nc(/N=N/c4ccc(O)cc4)c3n2)cc1)C(=O)OC`: the values for the IC50 (in data set [1]; in the data set with HT-29; in the data set on COLO 205) were 5.74 µM, 3.92 µM and 4.13 µM, respectively. For the same molecule, the Drug metabolism in data set [2] was found to be 64%; in data set [3], 5%; in data set [4], 5%; in data set [5], 5%; in [6], 70%. Moreover, the Stability result in data set [7] and in data set [8] was “Stable” each time.
Regarding `CN(Cc1cnc2nc(N)nc(N)c2n1)c1ccc(C(=O)N[C@@H](CCC(=O)O)C(=O)O)cc1` [METHOTREXATE], the IC50 stood at 5.25 µM in data set [1], 3.45 µM with HT-29 and 3.27 µM in the data set on COLO 205.
For `Nc1ccn([C@@H]2O[C@H](CO)[C@@H](O)C2(F)F)c(=O)n1` [GEMCITABINE] the same measures were 3.92 µM, 1.95 µM and 3.24 µM.

For the origin of these results see ChEMBL document CHEMBL2424618, “Design, synthesis and ex vivo evaluation of colon-specific azo based prodrugs of anticancer agents” (Bioorg Med Chem Lett, 2013).
